Reference: ChEMBL document CHEMBL3045051 (Med Chem Res, 2011)
Active and inactive are the calls of the source.

Tests used:
[1] = tested on: Influenza A virus; experiment: Antiviral activity against Unidentified Influenza A virus (H1N2) infected MDCK cells assessed as inhibition of virus-induced cytopathicity; assay type: functional, organism-based
[2] = tested on: Feline coronavirus; experiment: Antiviral activity against Feline coronavirus infected feline kidney crandell cells assessed as inhibition of virus-induced cytopathicity; assay type: functional, organism-based
In short: (§1)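 Confluent monolayers (feline kidney Crandell, Vero, HEL or HeLa, as named for each virus) were infected with 100 CCID50 of virus and allowed to adsorb for 1 h. Unbound virus was then removed, and cultures were incubated with test compound in serial dilutions (200, 40, 8 … µM). Cytopathicity was scored once untreated infected controls reached complete cytopathic effect.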

[3] = tested on: Respiratory syncytial virus; experiment: Antiviral activity against Respiratory syncytial virus infected human HeLa cells assessed as inhibition of virus-induced cytopathicity; assay type: functional, organism-based; in short: as §1
[4] = tested on: Coxsackievirus B4; experiment: Antiviral activity against Human coxsackievirus B4 infected human HeLa cells assessed as inhibition of virus-induced cytopathicity; assay type: functional, organism-based; in short: as §1
[5] = tested on: Coxsackievirus B4; experiment: Antiviral activity against Human coxsackievirus B4 infected VERO cells assessed as inhibition of virus-induced cytopathicity; assay type: functional, organism-based; in short: as §1
[6] = tested on: Mammalian orthoreovirus 1; experiment: Antiviral activity against Mammalian orthoreovirus 1 infected VERO cells assessed as inhibition of virus-induced cytopathicity; assay type: functional, organism-based; in short: as §1
[7] = tested on: Human respirovirus 3; experiment: Antiviral activity against Human parainfluenza virus 3 infected Vero cells assessed as inhibition of virus-induced cytopathicity; assay type: functional, organism-based; in short: as §1
[8] = tested on: Vesicular stomatitis virus; experiment: Antiviral activity against Vesicular stomatitis virus infected HEL cells assessed as inhibition of virus-induced cytopathicity; assay type: functional, organism-based
[9] = tested on: Vaccinia virus; experiment: Antiviral activity against Vaccinia virus infected human HEL cells assessed as inhibition of virus-induced cytopathicity; assay type: functional, organism-based; settings: Orthopoxvirus vaccinia
[10] = tested on: Human alphaherpesvirus 2; experiment: Antiviral activity against Human herpesvirus 2 strain G infected human HEL cells assessed as inhibition of virus-induced cytopathicity; assay type: functional, organism-based; in short: as §1
[11] = tested on: Human alphaherpesvirus 1; experiment: Antiviral activity against […] 1 KOS infected in human HEL cells assessed as inhibition of virus-induced cytopathicity; assay type: functional, organism-based; in short: as §1
[12] = tested on: Sindbis virus; experiment: Antiviral activity against Sindbis virus infected Hela cells assessed as inhibition of virus-induced cytopathicity; assay type: functional, organism-based
[13] = tested on: Punta Toro virus; experiment: Antiviral activity against Punta Toro virus infected Hela cells assessed as inhibition of virus-induced cytopathicity; assay type: functional, organism-based
[14] = tested on: Vesicular stomatitis virus; experiment: Antiviral activity against Vesicular stomatitis virus infected Hela cells assessed as inhibition of virus-induced cytopathicity; assay type: functional, organism-based
[15] = Antioxidant activity assessed as inhibition of AAPH-induced lipid peroxidation at 1 X 10^-4 M; assay type: functional
[16] = Antioxidant activity assessed as inhibition of AAPH-induced lipid peroxidation at 1 X 10^-5 M; assay type: functional
[17] = target: T1, Seed linoleate 13S-lipoxygenase-1 (Glycine max) (UniProt P08170); experiment: Inhibition of Glycine max (soybean) lipoxygenase using sodium linoleate as substrate at 1 X 10^-4
T1 sequence (whole entry): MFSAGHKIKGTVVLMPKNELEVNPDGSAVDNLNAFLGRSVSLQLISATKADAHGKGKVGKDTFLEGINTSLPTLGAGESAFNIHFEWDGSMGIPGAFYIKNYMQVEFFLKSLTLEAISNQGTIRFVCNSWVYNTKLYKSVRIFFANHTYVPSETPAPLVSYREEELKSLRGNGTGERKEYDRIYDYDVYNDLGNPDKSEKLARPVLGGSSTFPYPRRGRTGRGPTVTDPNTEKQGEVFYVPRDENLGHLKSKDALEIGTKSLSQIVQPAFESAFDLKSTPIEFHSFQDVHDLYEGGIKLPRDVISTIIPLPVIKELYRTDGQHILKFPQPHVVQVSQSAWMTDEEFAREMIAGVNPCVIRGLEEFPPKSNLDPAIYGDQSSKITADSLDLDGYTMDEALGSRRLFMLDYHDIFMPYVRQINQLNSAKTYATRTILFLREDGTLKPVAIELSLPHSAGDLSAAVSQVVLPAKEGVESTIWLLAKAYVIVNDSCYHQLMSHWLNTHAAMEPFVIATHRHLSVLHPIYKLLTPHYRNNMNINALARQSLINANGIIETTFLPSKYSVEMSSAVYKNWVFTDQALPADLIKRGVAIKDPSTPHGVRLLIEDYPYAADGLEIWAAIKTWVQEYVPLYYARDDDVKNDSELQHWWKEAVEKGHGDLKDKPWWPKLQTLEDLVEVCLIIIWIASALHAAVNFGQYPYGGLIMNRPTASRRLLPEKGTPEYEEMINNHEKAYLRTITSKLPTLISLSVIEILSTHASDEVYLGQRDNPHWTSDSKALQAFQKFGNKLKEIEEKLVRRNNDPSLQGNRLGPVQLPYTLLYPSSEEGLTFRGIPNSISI

[18] = tested on: Radical scavenging activity; experiment: Antioxidant activity assessed as DPPH radical scavenging activity at 1 X 10^-4 M after 60 min; assay type: functional
In short: (§2)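 Test compound was mixed with DPPH (0.05 and 0.1 mM) in ethanol. Absorbance at 517 nm was read after 20 and 60 min and compared with the NDGA standard, with ethanol as control. Each experiment was run at least in triplicate, and the SD of absorbance was <10% of the mean.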

[19] = tested on: Radical scavenging activity; experiment: Antioxidant activity assessed as DPPH radical scavenging activity at 1 X 10^-4 M after 20 min; assay type: functional; in short: as §2
[20] = tested on: Radical scavenging activity; experiment: Antioxidant activity assessed as DPPH radical scavenging activity at 5 X 10^-5 M after 60 min; assay type: functional; in short: as §2
[21] = tested on: Radical scavenging activity; experiment: Antioxidant activity assessed as DPPH radical scavenging activity at 5 X 10^-5 M after 20 min; assay type: functional; in short: as §2

Cc1c(C)c2c(c(C)c1O)CCC(C)(C(=O)O)O2 (stereo unspecified)
inactive: Activity [1] | Activity ([1]; H1N1) | Activity [2] | Activity [3] | Activity [4] | Activity [5] | Activity [6] | Activity [7] | Activity [8] | Activity [9] | Activity [10] | Activity [11] | Activity [12] | Activity [13] | Activity [14]
63%: inhibition [15]

CC(C(=O)N1CCCC1)c1cccc(C(OC(=O)N2CCCC2)c2ccccc2)c1 (stereo unspecified)
6.5%: inhibition [20]
16.4%: inhibition [16]
5.7%: inhibition [21]
inactive: Activity [1] | Activity ([1]; H1N1) | Activity [2] | Activity [3] | Activity [4] | Activity [5] | Activity [6] | Activity [7] | Activity [8] | Activity [9] | Activity [10] | Activity [11] | Activity [12] | Activity [13] | Activity [14]
12.7%: inhibition [17]
77.2%: inhibition [15]
2.7%: inhibition [18]
2.6%: inhibition [19]

CONC(=O)OC(c1ccccc1)c1cccc(C(C)C(=O)NOC)c1 (stereo unspecified)
61%: inhibition [15]
4.1%: inhibition [20]
inactive: Activity [1] | Activity ([1]; H1N1) | Activity [2] | Activity [3] | Activity [4] | Activity [5] | Activity [6] | Activity [7] | Activity [8] | Activity [9] | Activity [10] | Activity [11] | Activity [12] | Activity [13] | Activity [14] | inhibition [21]
2.5%: inhibition [16]
1.8%: inhibition [19]
3.2%: inhibition [18]
26.9%: inhibition [17]

CC(C(=O)N1CCCCC1)c1cccc(C(OC(=O)N2CCCCC2)c2ccccc2)c1 (stereo unspecified)
97.4%: inhibition [15]
inactive: Activity [1] | Activity ([1]; H1N1) | Activity [2] | Activity [3] | Activity [4] | Activity [5] | Activity [6] | Activity [7] | Activity [8] | Activity [9] | Activity [10] | Activity [11] | Activity [12] | Activity [13] | Activity [14] | inhibition [17]
10%: inhibition [20]
25.5%: inhibition [16]
4.3%: inhibition [18]
1.7%: inhibition [19]
8.6%: inhibition [21]

CC(Cc1ccc(O)c(O)c1)C(C)Cc1ccc(O)c(O)c1 (stereo unspecified)
97%: inhibition [18]
81%: inhibition [21]
83%: inhibition [20]
93%: inhibition [19]
inactive: Activity [1] | Activity ([1]; H1N1) | Activity [2] | Activity [3] | Activity [4] | Activity [5] | Activity [6] | Activity [7] | Activity [8] | Activity [9] | Activity [10] | Activity [11] | Activity [12] | Activity [13] | Activity [14]

O=C(O)/C=C/c1ccc(O)c(O)c1
inactive: Activity [1] | Activity ([1]; H1N1) | Activity [2] | Activity [3] | Activity [4] | Activity [5] | Activity [6] | Activity [7] | Activity [8] | Activity [9] | Activity [10] | Activity [11] | Activity [12] | Activity [13] | Activity [14]
